Converted amounts (≈) assume the structure as drawn.
Key:
[1] = Kinetic solubility in DMSO solution at pH 1.0 after 2 hrs by HPLC-UV analysis; assay type: physicochemical; conditions: read-out: Kinetic_solubility
[2] = Kinetic solubility in DMSO solution at pH 7.4 after 2 hrs by HPLC-UV analysis; assay type: physicochemical; conditions: for solubility kinetic at 2 h: DMSO solution, pH 7.4, read-out: Kinetic_solubility; for log(Kinetic_solubility): pH 7.4, 2 h
[3] = Cytotoxicity against mouse NIH/3T3 cells assessed as cell viability after 24 hrs by neutral red uptake test; assay type: cell-based; conditions: NIH3T3, 24 h
[4] = organism: Homo sapiens; assay: Selectivity index, ratio of Ki for recombinant human CB1 receptor to Ki for recombinant human CB2 receptor
[5] = target: T1, Cannabinoid receptor 2 (Homo sapiens, UniProt P34972); assay: Displacement of [3H]-CP-55940 from human recombinant CB2 receptor expressed in HEK293 cells after 90 mins by Competition binding assay; assay type: cell-based
[6] = target: Cannabinoid receptor 1 (Homo sapiens) (UniProt P21554); conditions: HEK293
[7] = target: T1, Cannabinoid receptor 2; assay: Inverse agonist activity at recombinant human CB2 receptor expressed in CHO-K1 cells assessed as increase in […]-induced cAMP production by luminescence assay relative to AM630; assay type: functional, cell-based
Procedure, shortened: (§1)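 CHO-K1 cells overexpressing human CB2, 30000 per well, left overnight at 37 °C, 5% CO2, then given compound dose–response with NKH477 (3× solution of 25 μM) to stimulate adenylate cyclase. cAMP read by enzyme-fragment-complementation chemiluminescence; response normalised to NKH477 alone as 100%. Mean ± SEM of two independent experiments in triplicate.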

[8] = target: T1, Cannabinoid receptor 2; assay: Inverse agonist activity at recombinant human CB2 receptor expressed in CHO-K1 cells assessed as increase in […]-induced cAMP production by luminescence assay; assay type: functional, cell-based; procedure, shortened: as §1

T1 sequence (P34972 whole entry): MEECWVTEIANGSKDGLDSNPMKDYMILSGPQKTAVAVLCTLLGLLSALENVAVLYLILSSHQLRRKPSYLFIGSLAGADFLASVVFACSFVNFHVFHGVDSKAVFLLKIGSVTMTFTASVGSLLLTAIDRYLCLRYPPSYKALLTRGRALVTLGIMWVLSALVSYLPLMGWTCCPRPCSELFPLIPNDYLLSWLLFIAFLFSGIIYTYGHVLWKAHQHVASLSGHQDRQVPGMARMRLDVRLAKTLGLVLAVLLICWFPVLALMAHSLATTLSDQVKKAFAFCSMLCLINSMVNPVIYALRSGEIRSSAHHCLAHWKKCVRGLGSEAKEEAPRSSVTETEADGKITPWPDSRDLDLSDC
Sequence of Cannabinoid receptor 1 (Homo sapiens) (P21554 whole entry): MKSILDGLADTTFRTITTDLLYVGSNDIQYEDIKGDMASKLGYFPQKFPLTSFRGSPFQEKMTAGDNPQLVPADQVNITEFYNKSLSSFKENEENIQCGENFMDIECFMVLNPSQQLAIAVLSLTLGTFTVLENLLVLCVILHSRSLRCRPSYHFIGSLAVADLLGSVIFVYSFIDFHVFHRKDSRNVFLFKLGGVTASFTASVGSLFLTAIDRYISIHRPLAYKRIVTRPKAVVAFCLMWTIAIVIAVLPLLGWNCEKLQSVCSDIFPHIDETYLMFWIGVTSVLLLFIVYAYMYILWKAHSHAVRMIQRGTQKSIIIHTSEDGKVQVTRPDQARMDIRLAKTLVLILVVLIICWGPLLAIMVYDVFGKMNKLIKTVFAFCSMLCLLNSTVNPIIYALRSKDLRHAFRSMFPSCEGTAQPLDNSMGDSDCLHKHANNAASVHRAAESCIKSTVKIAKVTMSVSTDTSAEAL

Row | SMILES | solubility kinetic at 2 h [1] [µg/mL] | solubility kinetic at 2 h [2] [µg/mL] | log(Kinetic_solubility) [2] | IC50 [3] [µM] | Ratio Ki [4] | Kieq [5] [nM] | Kieq [6] [nM] | Efficacy [7] [%] | EC50 [8] [µM] | IC50 [5] [µM]
1 | CCCCCn1cc(C(=O)NC23CC4CC(CC(C4)C2)C3)c(=O)c2cc(C(C)C)ccc21 | 0.21 (≈ 0.483 µM) | 1 (≈ 2.3 µM) | -5.64 | 14 |  |  |  |  |  | 
2 | CN(C)CCn1cc(C(=O)NC23CC4CC(CC(C4)C2)C3)c(=O)c2ccc(F)cc21 | 170 (≈ 414 µM) | 5.6 (≈ 13.6 µM) | -4.87 | 15 | 8 | 60 | 501 |  |  | 
3 | CCCCCn1cc(C(=O)NC23CC4CC(CC(C4)C2)C3)c(=O)c2cc(C(C)C)c(F)cc21 |  |  |  | 9 |  |  |  |  |  | 
4 | CCCCCn1c(=O)c(C(=O)NCc2ccc(OC)cc2)c(O)c2cc(-c3cccs3)ccc21 |  |  |  |  | 8 | 19.7 | 159 |  |  | 
5 | Cc1ccc(Cn2nc(C(=O)N[C@@H]3C(C)(C)[C@@H]4CC[C@@]3(C)C4)cc2-c2ccc(Cl)c(C)c2)cc1 |  |  |  |  |  |  | > 2820 |  |  | 
6 | CC(C)c1ccc2c(c1)c(=O)c(C(=O)NC13CC4CC(CC(C4)C1)C3)cn2CCN1CCS(=O)(=O)CC1 |  |  |  |  | > 5 | 1930 | > 10000 |  |  | 
7 | COCCOCn1cc(C(=O)NC23CC4CC(CC(C4)C2)C3)c(=O)c2ccc(F)cc21 |  |  |  |  | > 177 | 56 | > 10000 |  |  | 
8 | COCCOCn1cc(C(=O)NC23CC4CC(CC(C4)C2)C3)c(=O)c2cc(C(C)C)ccc21 |  |  |  |  | > 20 | 480 | > 10000 |  |  | 
9 | CC(C)c1ccc2c(c1)c(=O)c(C(=O)NC13CC4CC(CC(C4)C1)C3)cn2CCN(C)C | 31.5 (≈ 72.3 µM) | 4.5 (≈ 10.3 µM) | -4.99 | 5 | > 68 | 146 | > 10000 |  |  | 
10 | O=C(NC12CC3CC(CC(C3)C1)C2)c1cn(CCN2CCS(=O)(=O)CC2)c2cc(F)ccc2c1=O |  |  |  |  | 8 | 246 | 1900 |  |  | 
11 | O=C(NCC1CCCCC1)c1c(O)c2ccccc2n(CCCCO)c1=O |  |  |  |  | 20 | 41.3 | 829 |  |  | 
12 | CCCCCn1c(=O)c(C(=O)NC23CC4CC(CC(C4)C2)C3)c(O)c2cc(C(C)C)ccc21 | 0.02 (≈ 0.0444 µM) | 1.9 (≈ 4.22 µM) | -5.38 | 13 | 2350 | 0.53 | 1240 | < 50 | 0.0026 | 0.0037
13 | CCCCCn1cc(C(=O)NC23CC4CC(CC(C4)C2)C3)c(=O)c2ccc(F)cc21 | 0.05 (≈ 0.122 µM) | 0.014 (≈ 0.0341 µM) | -7.47 | 74 | 38 | 0.8 | 30.5 |  |  | 
14 | CCCCCn1c(=O)c(C(=O)NC23CC4CC(CC(C4)C2)C3)c(O)c2ccc(F)cc21 | 0.17 (≈ 0.399 µM) | 1.5 (≈ 3.52 µM) | -5.45 | 19 | 1380 | 0.93 | 1280 | < 50 | 0.0179 | 0.0035
15 | CCCCCn1c(=O)c(C(=O)NC23CC4CC(CC(C4)C2)C3)c(O)c2cc(C(C)C)c(F)cc21 |  |  |  | 13 | > 150 | 66.4 | > 10000 |  |  | 
16 | CCCCCn1cc(C(=O)NC23CC4CC(CC(C4)C2)C3)c(=O)c2cc(-c3ccccc3)ccc21 |  |  |  |  | > 2660 | 3.8 | > 10000 |  |  | 
17 | O=C(NCc1ccc(F)cc1)c1c(O)c2cc(-c3ccco3)ccc2n(CCCCO)c1=O |  |  |  |  | 6 | 253 | 1580 |  |  | 
18 | CCCCCn1c(=O)c(C(=O)NC23CC4CC(CC(C4)C2)C3)cc2cc(C(C)C)ccc21 |  |  |  | 92 |  |  |  |  |  | 
19 | CCCCCn1c2c(c(O)c(C(=O)NC34CC5CC(CC(C5)C3)C4)c1=O)CCCC2 | 0.1 (≈ 0.242 µM) | 1.3 (≈ 3.15 µM) | -5.5 | 15 |  |  |  |  |  | 
20 | COc1ccc(CNC(=O)c2c(O)c3cc(-c4cccs4)ccc3n(CCCCO)c2=O)cc1 |  |  |  |  | > 4 | 2240 | > 10000 |  |  | 
21 | CC(C)c1cc2c(=O)c(C(=O)NC34CC5CC(CC(C5)C3)C4)cn(CCN(C)C)c2cc1F | 35.5 (≈ 78.3 µM) | 12.1 (≈ 26.7 µM) | -4.57 |  | 63 | 11.4 | 717 |  |  | 
22 | CCCCCn1cc(C(=O)NC23CC4CC(CC(C4)C2)C3)c(=O)c2ccccc21 |  |  |  |  | 9 | 4.7 | 42.1 |  |  | 
23 | CCCCCn1c(=O)c(C(=O)NC23CC4CC(CC(C4)C2)C3)c(O)c2ccccc21 | 0.23 (≈ 0.563 µM) | 1.4 (≈ 3.43 µM) | -5.47 | 74 |  |  |  | < 50 | 0.0024 | 0.002
24 | CCCCCn1cc(C(=O)NC23CC4CC(CC(C4)C2)C3)c(=O)c2ccc(Sc3ccccc3)cc21 |  |  |  |  | 3.3 | 1.6 | 5.3 |  |  | 

From ChEMBL document CHEMBL3779817, “Investigations on the 4-Quinolone-3-carboxylic Acid Motif. 7. Synthesis and Pharmacological Evaluation of 4-Quinolone-3-carboxamides and 4-Hydroxy-2-quinolone-3-carboxamides as High Affinity Cannabinoid Receptor 2 (CB2R) Ligands with Improved Aqueous Solubility” (J Med Chem, 2016)
